This passage reports IC50 results from ChEMBL document CHEMBL1148905, “Cytotoxic constituents of roots of Chaerophyllum hirsutum” (J Nat Prod, 2004).

Assay type in all cases: functional, cell-based
The subject of assay [1] is LoVo. Briefly: Cytotoxicity against human doxorubicin-resistant LoVo cells after 72 hrs by MTT assay. The essentials:
(§1)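 Parental LoVo and the mdr-expressing (P-glycoprotein) LoVo/Doxo intestinal adenocarcinoma lines cultured in Ham's F12. Exponentially growing cells seeded at 5 × 10^4 cells/mL and allowed 18 h adherence before drug. MTT viability at 72 h. Growth as % of untreated controls, IC50 by linear regression. Mean ± SEM, three independent experiments. Doxorubicin hydrochloride as reference.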
For orientation: Tetrazolium assays rely on reduction of a dye to a coloured formazan, in cell work by metabolically active cells.

The test system of a further assay is HT-1080. Briefly: Cytotoxicity against human HT1080 cells after 72 hrs by MTT assay. Conditions: HT-1080, 72 h. The essentials: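 HT1080 cells grown in DMEM with 10% FBS, penicillin G and streptomycin. Exponentially growing cultures seeded at 5 × 10^4 cells/mL and left to adhere 18 h before drug addition. MTT viability read after 72 h. Growth as % of untreated controls, IC50 by linear regression. Mean ± SEM of three independent experiments. Doxorubicin hydrochloride as reference.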

Assay [2] deals with LoVo. Kind of assay: Cytotoxicity against human LoVo cells after 72 hrs by MTT assay. A digest of the protocol:
as §1

In a further assay the test system is HL-60. Kind of assay: Cytotoxicity against human HL60 cells after 72 hrs by MTT assay. To be noted: HL-60, 72 h. A digest of the protocol: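 HL-60 leukaemia cells in exponential growth, resuspended at 1 × 10^5 cells/mL in RPMI 1640 with 10% FBS, penicillin G and streptomycin. Drug exposure for 72 h, then viability by MTT. Growth at each concentration expressed as % of untreated controls. IC50 (50% growth inhibition) by linear regression. Mean ± SEM of three independent experiments. Doxorubicin hydrochloride as reference.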

Molecules are shown by their SMILES. Where a name gives a salt, the structure may show the parent alone.

In general, IC50 refers to the midpoint of a concentration-inhibition curve. With `O=C(O)/C(=C/c1ccc(O)cc1)[C@@H](C(=O)O)C(=O)c1ccc(O)cc1`, the IC50 in the assay on LoVo [1] came to 19.6 µM; with HT-1080, 30.6 µM; in the assay with LoVo [2], 16.4 µM; in the assay with HL-60 it was 11.5 µM.
On the same counts, the results for `O=C1O[C@@H](c2ccc(O)cc2)[C@H](C(=O)O)/C1=C\c1ccc(O)cc1` (relative stereo) are greater than 40 µM, 36 µM, 13.9 µM and 11.3 µM.
On the same counts, the results for `COc1cccc2c1C(=O)c1c(O)c3c(c(O)c1C2=O)C[C@@](O)(C(=O)CO)C[C@@H]3O[C@H]1C[C@H](N)[C@H](O)[C@H](C)O1` [DOXORUBICIN HYDROCHLORIDE] are 13.2 µM, 0.012 µM, 0.2 µM and 0.01 µM.
As to `C=C[C@@H](O)C#CC#C[C@@H](O)/C=C\CCCCCCC` [FALCARINDIOL], the half-inhibitory concentration (IC50) in the assay with LoVo [1] was greater than 40 µM; in the assay with HT-1080 it was 13 µM; with LoVo [2], 4.3 µM; with HL-60, 8.9 µM.
For `COC(=O)/C=C/c1ccc(O)c(O)c1` [METHYLCAFFEATE], in that order: greater than 40 µM, 11.1 µM, 5.8 µM and 7.5 µM.
For `COc1cc2ccc(=O)oc2cc1O` [SCOPOLETIN], in that order: 18.5 µM, 12.5 µM, 7.3 µM and 9.5 µM.
